The source made the active and inactive calls. The rule behind the calls is not given here.
What was measured:
Eimeria acervulina = assay: Anticoccidial activity in chicken against Eimeria acervulina.; format: functional; design: Reduction: concentration or dose not given beside the values
In short: (§1)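 3-Day-old chicks infected separately with E. tenella or E. acervulina; test compound given mixed in the feed at the stated rates. Activity was scored as percent suppression of oocyst production versus infected, unmedicated controls. Toxicity was judged from average weight gain relative to uninfected controls.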

Eimeria tenella = assay: Anticoccidial activity in chicken against E. tenella; format: functional; design: Reduction: concentration or dose not given beside the values; in short: as §1
Gallus gallus [1] = species on record: Gallus gallus; assay: The compound was tested for anti-coccidial activity in chicken against E. acervulina (DP-761) measured at dose 33(ppm in diet); format: functional
Gallus gallus [2] = species on record: Gallus gallus; assay: The compound was tested for anti-coccidial activity in chicken against E. brunetti (FS-103) measured at dose 33(ppm in diet); format: functional
Gallus gallus [3] = species on record: Gallus gallus; assay: The compound was tested for anti-coccidial activity in chicken against E. hagani(DP-786) measured at dose 33(ppm in diet); format: functional
Gallus gallus [4] = species on record: Gallus gallus; assay: The compound was tested for anti-coccidial activity in chicken against E. maxima(DP-776) measured at dose 33(ppm in diet); format: functional
Gallus gallus [5] = species on record: Gallus gallus; assay: The compound was tested for anti-coccidial activity in chicken against E. praecox(DP-785) measured at dose 33(ppm in diet); format: functional
Gallus gallus [6] = species on record: Gallus gallus; assay: The compound was tested for anti-coccidial activity in chicken against E. mitis(LS-84) measured at dose 33(ppm in diet); format: functional
Gallus gallus [7] = species on record: Gallus gallus; assay: The compound was tested for anti-coccidial activity in chicken against E. tenella(DP-761) measured at dose 33(ppm in diet); format: functional
Gallus gallus [8] = species on record: Gallus gallus; assay: The compound was tested for anti-coccidial activity in chicken against Eimeria brunetti (FS-103) measured at dose 60 (ppm in diet); format: functional
Gallus gallus [9] = species on record: Gallus gallus; assay: The compound was tested for anti-coccidial activity in chicken against Eimeria hagani (DP-786) measured at dose 60 (ppm in diet); format: functional
Gallus gallus [10] = species on record: Gallus gallus; assay: The compound was tested for anti-coccidial activity in chicken against Eimeria maxima (DP-776) measured at dose 60 (ppm in diet); format: functional
Gallus gallus [11] = species on record: Gallus gallus; assay: The compound was tested for anti-coccidial activity in chicken against Eimeria praecox (DP-785) measured at dose 60 (ppm in diet); format: functional
Gallus gallus [12] = species on record: Gallus gallus; assay: The compound was tested for anti-coccidial activity in chicken against Eimeria mitis (LS-84) measured at dose 60 (ppm in diet); format: functional
Gallus gallus [13] = species on record: Gallus gallus; assay: The compound was tested for anti-coccidial activity in chicken against Eimeria praecox (DP-785) measured at dose 100 (ppm in diet); format: functional
Gallus gallus [14] = species on record: Gallus gallus; assay: The compound was tested for anti-coccidial activity in chicken against Eimeria acervulina (DP-761) measured at dose 100 (ppm in diet); format: functional
Gallus gallus [15] = species on record: Gallus gallus; assay: The compound was tested for anti-coccidial activity in chicken against Eimeria brunetti (FS-103) measured at dose 100 (ppm in diet); format: functional
Gallus gallus [16] = species on record: Gallus gallus; assay: The compound was tested for anti-coccidial activity in chicken against Eimeria hagani (DP-786) measured at dose 100 (ppm in diet); format: functional
Gallus gallus [17] = species on record: Gallus gallus; assay: The compound was tested for anti-coccidial activity in chicken against Eimeria maxima (DP-776) measured at dose 100 (ppm in diet); format: functional
Gallus gallus [18] = species on record: Gallus gallus; assay: The compound was tested for anti-coccidial activity in chicken against Eimeria mitis (LS-84) measured at dose 100 (ppm in diet); format: functional
Gallus gallus [19] = species on record: Gallus gallus; assay: The compound was tested for anti-coccidial activity in chicken against Eimeria tenella (DP-761) measured at dose 100 (ppm in diet); format: functional
In short: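 Test article mixed into the feed at the stated rates and given to 3-day-old chicks infected with […]. Each Eimeria species was inoculated separately. Activity was scored as percent suppression of oocyst output relative to infected, unmedicated controls. Toxicity was judged from average weight gain relative to uninfected controls.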

Gallus gallus [20] = species on record: Gallus gallus; assay: The compound was tested for anti-coccidial activity in chicken against E. brunetti (FS-103) measured at dose 125(ppm in diet); format: functional
Gallus gallus [21] = species on record: Gallus gallus; assay: The compound was tested for anti-coccidial activity in chicken against E. hagani(DP-786) measured at dose 125(ppm in diet); format: functional
Gallus gallus [22] = species on record: Gallus gallus; assay: The compound was tested for anti-coccidial activity in chicken against E. maxima(DP-776) measured at dose 125(ppm in diet); format: functional
Gallus gallus [23] = species on record: Gallus gallus; assay: The compound was tested for anti-coccidial activity in chicken against E. praecox(DP-785) measured at dose 125(ppm in diet); format: functional
Gallus gallus [24] = species on record: Gallus gallus; assay: The compound was tested for anti-coccidial activity in chicken against E. mitis(LS-84) measured at dose 125(ppm in diet); format: functional
Gallus gallus [25] = species on record: Gallus gallus; assay: The compound was tested for anti-coccidial activity in chicken against E. tenella(DP-761) measured at dose 125(ppm in diet); format: functional
Gallus gallus [26] = species on record: Gallus gallus; assay: The compound was tested for anti-coccidial activity in chicken against E. acervulina (DP-761) measured at dose 125(ppm in diet); format: functional
Gallus gallus [27] = species on record: Gallus gallus; assay: The compound was tested for anti-coccidial activity in chicken against E. acervulina; Inactive; format: functional, organism-based; in short: as §1

NC(=O)c1nnn(Cc2cc(Cl)c(C(=O)c3ccc(C(Cl)=C(Cl)Cl)cc3)c(Cl)c2)c1N
Reduction (Eimeria acervulina): 90%
Reduction (Eimeria tenella): 80%

N=C(N/N=C/c1ccc(Cl)cc1)N/N=C/c1ccc(Cl)cc1 [ROBENIDINE]
Reduction (Eimeria acervulina): 80%
Reduction (Gallus gallus [1]): 99.9%
Reduction (Gallus gallus [2]): 100%
Reduction (Gallus gallus [3]): 0%
Reduction (Gallus gallus [4]): 21%
Reduction (Gallus gallus [5]): 54%
Reduction (Eimeria tenella): 80%
Reduction (Gallus gallus [6]): 100%
Reduction (Gallus gallus [7]): 0%

NC(=O)c1nnn(Cc2cc(Cl)c(C(=O)c3ccc(Cl)c(Cl)c3)c(Cl)c2)c1N
Reduction (Eimeria acervulina): 90%
Reduction (Eimeria tenella): 90%

NC(=O)c1nnn(Cc2cccc(C(=O)c3ccc(Cl)cc3)c2)c1N
Reduction (Eimeria acervulina): 90%
MED (Eimeria tenella): > 500 ppm

NC(=O)c1nnn(Cc2cc(Cl)c(C(=O)c3ccc(I)cc3)c(Cl)c2)c1N
Reduction (Eimeria acervulina): 90%
Reduction (Eimeria tenella): >99%

CC[C@@H](C(=O)[C@@H](C)[C@@H](O)[C@H](C)[C@@H]1O[C@@H]([C@@H](CC)C(=O)O)CC[C@@H]1C)[C@H]1O[C@]2(C=C[C@@H](O)[C@]3(CC[C@@](C)([C@H]4CC[C@](O)(CC)[C@H](C)O4)O3)O2)[C@H](C)C[C@@H]1C [SALINOMYCIN]
Reduction (Gallus gallus [8]): 74%
Reduction (Gallus gallus [9]): 0%
Reduction (Gallus gallus [10]): 0%
Reduction (Gallus gallus [11]): 62%
Reduction (Eimeria tenella): 85%
Reduction (Gallus gallus [12]): 91%

NC(=O)c1nnn(Cc2cc(Cl)cc(Cl)c2)c1N
MED (Eimeria acervulina): > 125 ppm
MED (Eimeria tenella): > 125 ppm

NC(=O)c1nnn(Cc2ccc(Cl)cc2)c1N
Reduction (Eimeria acervulina): 80%
MED (Eimeria tenella): > 1000 ppm

CC[C@@H](C(=O)[C@@H](C)[C@@H](O)[C@H](C)CCc1ccc(C)c(O)c1C(=O)O)[C@H]1O[C@](CC)([C@H]2CC[C@](O)(CC)[C@H](C)O2)C[C@@H]1C [LASALOCID]
Reduction (Gallus gallus [13]): 34%
Reduction (Eimeria acervulina): 80%
Reduction (Gallus gallus [14]): 16%
Reduction (Gallus gallus [15]): 100%
Reduction (Gallus gallus [16]): 74%
Reduction (Gallus gallus [17]): 100%
Reduction (Gallus gallus [18]): 100%
Reduction (Eimeria tenella): 80%
Reduction (Gallus gallus [19]): 100%

NC(=O)c1nnn(Cc2ccc(C(=O)c3ccc(Cl)cc3Cl)c(Cl)c2)c1N
MED (Eimeria acervulina): > 250 ppm
Reduction (Eimeria tenella): 90%

Nc1ncnc2c1ncn2Cc1c(F)cccc1Cl [ARPRINOCID]
Reduction (Eimeria acervulina): 80%
Reduction (Eimeria tenella): 80%

NC(=O)c1nnn(Cc2ccc(C(=O)c3ccc(Cl)cc3)c(Cl)c2)c1N
Reduction (Eimeria acervulina): 90%
MED (Eimeria tenella): > 500 ppm

NC(=O)c1nnn(Cc2cc(Cl)c(C(=O)c3cc(Cl)cc(Cl)c3)c(Cl)c2)c1N
Reduction (Eimeria acervulina): > 99%
Reduction (Eimeria tenella): > 99%

COC(=O)c1ccc(C(=O)c2c(Cl)cc(Cn3nnc(C(N)=O)c3N)cc2Cl)cc1
MED (Eimeria acervulina): > 250 ppm
MED (Eimeria tenella): > 250 ppm

NC(=O)c1nnn(Cc2ccc(Cl)c(C(=O)c3ccc(Cl)cc3)c2)c1N
Reduction (Eimeria acervulina): 90%
Reduction (Eimeria tenella): 90%

Cc1cc(C)nc(O)n1.O=C(Nc1ccc([N+](=O)[O-])cc1)Nc1ccc([N+](=O)[O-])cc1 [NICARBAZIN]
Reduction (Eimeria acervulina): 80%
Reduction (Gallus gallus [20]): 100%
Reduction (Gallus gallus [21]): 0%
Reduction (Gallus gallus [22]): 21%
Reduction (Gallus gallus [23]): 34%
Reduction (Eimeria tenella): 80%
Reduction (Gallus gallus [24]): 100%
Reduction (Gallus gallus [25]): 100%
Reduction (Gallus gallus [26]): 0%

NC(=O)c1nnn(Cc2cc(Cl)c(C(=O)c3ccc(F)cc3)c(Cl)c2)c1N
Reduction (Eimeria acervulina): 90%
Reduction (Eimeria tenella): 90%

NC(=O)c1ncn(Cc2ccc(Cl)c(Cl)c2)c1N
Reduction (Eimeria acervulina): >99%
Reduction (Eimeria tenella): >99%

CCCc1ncc(C[n+]2ccccc2C)c(N)n1.Cl.[Cl-] [AMPROLIUM]
Reduction (Eimeria acervulina): 80%
Reduction (Gallus gallus [20]): 79%
Reduction (Gallus gallus [21]): 0%
Reduction (Gallus gallus [22]): 0%
Reduction (Gallus gallus [23]): 18%
Reduction (Eimeria tenella): 80%
Reduction (Gallus gallus [24]): 36%
Reduction (Gallus gallus [25]): 100%
Reduction (Gallus gallus [26]): 7%

NC(=O)c1nnn(Cc2cc(F)c(C(=O)c3ccc(Cl)cc3)c(Cl)c2)c1N
Reduction (Eimeria acervulina): 90%
Reduction (Eimeria tenella): 90%

NC(=O)c1nnn(Cc2cc(Cl)c(C(=O)c3ccc(Br)cc3)c(Cl)c2)c1N
Reduction (Eimeria acervulina): 80%
Reduction (Eimeria tenella): 90%

NC(=O)c1nnn(Cc2ccccc2)c1N
Reduction (Gallus gallus [27]): inactive

NC(=O)c1nnn(Cc2cc(Cl)c(C(=O)c3ccccc3)c(Cl)c2)c1N
Reduction (Eimeria acervulina): 90%
Reduction (Eimeria tenella): 90%

N#Cc1ccc(C(=O)c2c(Cl)cc(Cn3nnc(C(N)=O)c3N)cc2Cl)cc1
Reduction (Eimeria acervulina): 90%
Reduction (Eimeria tenella): 90%

NC(=O)c1nnn(Cc2ccc(C(=O)c3c(Cl)cccc3Cl)cc2)c1N
MED (Eimeria acervulina): > 250 ppm
MED (Eimeria tenella): > 250 ppm

NC(=O)c1nnn(Cc2cc(Cl)c(C(=O)c3ccc(Cl)cc3)c(Br)c2)c1N
Reduction (Eimeria acervulina): 90%
Reduction (Eimeria tenella): 90%

NC(=O)c1nnn(Cc2ccc(C(=O)c3c(Cl)cc(Cl)cc3Cl)cc2)c1N
Reduction (Eimeria acervulina): 90%
MED (Eimeria tenella): > 250 ppm

NC(=O)c1nnn(Cc2ccc(Cl)c(Cl)c2)c1N
Reduction (Eimeria acervulina): 80%
Reduction (Eimeria tenella): 80%

NC(=O)c1nnn(Cc2ccc(C(=O)c3ccc(Cl)cc3)cc2)c1N
Minimum active dose (Eimeria acervulina): > 500 ppm
MED (Eimeria tenella): > 500 ppm

From ChEMBL document CHEMBL1125210, “Benzylated 1,2,3-triazoles as anticoccidiostats” (J Med Chem, 1991)
